ChEMBL document CHEMBL1146121 (J Med Chem, 2006)
pIC50: −log10 of the molar value.

Experiments:
[1] = molecular target: T1, 1-deoxy-D-xylulose 5-phosphate reductoisomerase (Escherichia coli K-12, UniProt P45568); assay: Inhibition of recombinant Escherichia coli DXR
T1 sequence (P45568 whole entry): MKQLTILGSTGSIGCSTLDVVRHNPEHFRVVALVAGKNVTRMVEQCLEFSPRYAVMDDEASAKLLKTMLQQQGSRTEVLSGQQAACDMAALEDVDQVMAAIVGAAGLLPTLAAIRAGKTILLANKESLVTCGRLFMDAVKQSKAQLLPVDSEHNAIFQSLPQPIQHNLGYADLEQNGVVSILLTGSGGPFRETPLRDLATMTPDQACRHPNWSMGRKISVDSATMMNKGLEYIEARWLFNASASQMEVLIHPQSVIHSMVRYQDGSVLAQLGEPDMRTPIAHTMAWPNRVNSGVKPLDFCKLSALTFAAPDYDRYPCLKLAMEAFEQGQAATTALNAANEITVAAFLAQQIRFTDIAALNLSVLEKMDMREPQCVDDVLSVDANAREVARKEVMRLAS
Procedure, shortened: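 Enzyme activity measured as conversion of DOXP to MEP, read out via the NADPH dependence of the reductoisomerase reaction.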

[2] = system: Plasmodium falciparum; assay: Inhibition of Plasmodium falciparum Dd2; assay type: functional, organism-based
Procedure, shortened: (§1)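 Intraerythrocytic parasites cultured with the test agent in a semiautomated microdilution format. Growth was followed by incorporation of tritium-labelled hypoxanthine.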

[3] = system: Plasmodium falciparum; assay: Inhibition of Plasmodium falciparum 3D7; assay type: functional, organism-based; procedure, shortened: as §1

Row | SMILES | pIC50 [1] | pIC50 [2] | pIC50 [3]
1 | CC(=O)N(O)C[C@@H]1C[C@H]1P(=O)(O)O | 7.30 | 6.32 | 6.49
2 | O=CN(O)C[C@@H]1C[C@H]1P(=O)(O)O | 6.50 | 5.70 | 5.68
3 | CC(=O)N(O)CC1CC1P(=O)(O)O (centres undefined) | 6.80 | – | –
4 | CCC(=O)N(O)C[C@@H]1C[C@H]1P(=O)(O)O | < 5.52 | – | –
5 | CC(=O)N(O)CC1CC1(c1ccccc1)P(=O)(O)O (centres undefined) | < 4.52 | – | –
6 | O=CN(O)CCCP(=O)(O)O [FOSMIDOMYCIN] | – | 6.32 | 6.40
7 | CC(=O)N(O)CCCP(=O)(O)O [FR-900098] | 7.24 | 6.55 | 6.62
